Measurements from PubChem BioAssay AID463192 (Sanford-Burnham Center for Chemical Genomics, 2010).
Activity calls are given as the source filed them.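 How the source made its calls: active means membrane recruitment of a green fluorescent kinase sensor scored by eye at 30% or more; inactive means the rest.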

Target: G-protein coupled receptor 55 (Homo sapiens) (UniProt Q9Y2T6)
Experiment: agonist-driven PKCbII translocation via GPR55 – imaging, HEK293, PKCbII-GFP, SAR follow-up (AID 463192)
Conditions: HEK293 GPR55, PKCbII-GFP membrane recruitment imaging
How it was run: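 Assay system: HEK293 cells transiently expressing wild-type human GPR55 and PKC βII-GFP biosensor / Buffer or medium: serum-free MEM / Compound dosing: four-point compound series, 10 nM to 10 µM final, duplicate / Timing: 15 min compound exposure at 37 °C / Detection: fluorescence microscopy of fixed cells, scored by eye / Replicates: duplicate wells per compound dose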

Chain of G-protein coupled receptor 55 (Homo sapiens) (Q9Y2T6 whole entry, looked up): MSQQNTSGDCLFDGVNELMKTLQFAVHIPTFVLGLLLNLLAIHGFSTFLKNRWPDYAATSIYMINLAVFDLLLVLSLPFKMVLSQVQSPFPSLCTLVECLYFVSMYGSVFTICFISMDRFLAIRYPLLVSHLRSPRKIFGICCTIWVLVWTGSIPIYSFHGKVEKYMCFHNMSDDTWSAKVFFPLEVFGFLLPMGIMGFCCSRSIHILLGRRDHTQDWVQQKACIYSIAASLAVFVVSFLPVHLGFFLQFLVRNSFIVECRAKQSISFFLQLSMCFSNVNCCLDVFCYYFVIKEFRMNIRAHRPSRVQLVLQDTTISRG

| Structure (SMILES) | outcome |
| --- | --- |
| COc1ccccc1/C=C/C(=O)NC(=S)Nc1ccc(S(=O)(=O)N(C)c2ccccc2)cc1 | active; +++ |
| COc1ccc2cc(C)c3nnc(SCC(=O)Nc4nc(-c5ccc(F)cc5)cs4)n3c2c1 | active; +++ |
| Cc1occc1C(=O)Nc1ccc(OCc2ccccc2)cc1 | active; +++ |
| CCCN(CCC)Cc1c(C(=O)NN=Cc2c[nH]c3ccccc23)nnn1-c1nonc1N | active; +++ |
| COc1ccc(-c2csc(NC(=O)CSc3nnc4c(C)cc5ccccc5n34)n2)cc1 | active; +++ |

The next lines start with the values.

| outcome | Structure (SMILES) |
| --- | --- |
| active; +++ | COc1ccc(S(=O)(=O)N2CCOCC2)cc1NC(=O)c1cc2c(s1)CCCC2 |
| active; +++ | CN(C)S(=O)(=O)c1ccc(N2CCCC2)c(C(=O)N2CCN(c3ccc([N+](=O)[O-])cc3)CC2)c1 |
| active; +++ | CC(C)Oc1ccc(S(=O)(=O)N2CCOCC2)cc1NC(=O)c1ccc(N2CCCC2=O)cc1 |
| active; +++ | Cc1cccc(N2CCN(C(=O)c3cc(S(=O)(=O)N(C)C)ccc3N3CCCC3)CC2)c1C |
